Assay outcomes as filed in PubChem BioAssay.
MC4R barr agon – activates human MC4R beta-arrestin recruitment; U2OS MC4R beta-arrestin complementation, luminescence; percent of melanotan II response, DMSO zero; activation, % at 8.9 µM; actives 0.98% (n = 360,000); AID 540308;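 active = activation above a per-plate cutoff, the mean activation of sample wells on that plate plus 3 SD, cut at about 8% in these data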
Target sequence (P32245 whole entry, looked up): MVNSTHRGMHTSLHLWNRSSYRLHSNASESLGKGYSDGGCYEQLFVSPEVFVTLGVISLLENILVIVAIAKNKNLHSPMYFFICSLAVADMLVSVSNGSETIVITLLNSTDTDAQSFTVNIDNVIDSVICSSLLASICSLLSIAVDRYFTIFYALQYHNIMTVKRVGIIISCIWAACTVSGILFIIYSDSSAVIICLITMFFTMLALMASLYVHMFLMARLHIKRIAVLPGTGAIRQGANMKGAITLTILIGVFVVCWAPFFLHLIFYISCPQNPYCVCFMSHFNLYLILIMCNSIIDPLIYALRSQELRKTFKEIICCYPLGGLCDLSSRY
EBI2 antag – blocks human EBI2 receptor beta-arrestin signaling | P32249 | AID 651636 | EBI2 beta-arrestin recruitment, luminescence, 7a,25-OHC stimulated | actives 0.81% (n = 360,000) | inhibition, % at 5 µM; in the data active = inhibition above about 38%;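 also: enzyme fragment complementation signal reports receptor beta-arrestin coupling in cells; 0% = agonist plus DMSO wells and 100% = wells without agonist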
HTR2A ag – activates the mouse 5-HT2A serotonin receptor; P35363; CHO-K1 mHTR2A beta-arrestin complementation, luminescence; percent of 30 µM serotonin response; activation, % at 7.6 µM; actives 0.66% (n = 360,000); AID 624169;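 active = activation above a run cutoff, the mean activation of all tested compounds plus 3 SD, cut at about 14% in these data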;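 also: 0% = plate median of compound wells and 100% = 30 µM serotonin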
MC4R antag cAMP – antagonists of human melanocortin 4 receptor (MC4R). MC4R-expressing cells, MTII-stimulated cAMP, LANCE TR-FRET. AID 540295. actives 0.48% (n = 360,000). inhibition, % at 6.5 µM. P32245;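 active = inhibition above its plate's cutoff, the mean of tested wells on that plate plus 3 SD, cut at about 29% in these data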;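 also: 0% = Melanotan II alone and 100% = Melanotan II plus saturating MCL0020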
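material = U2OS cells stably expressing human melanocortin 4 receptor (MC4R) | also added = Melanotan II challenge | dosing = single nominal compound dose of 6.5 µM | detection = TR-FRET with Eu-cAMP and labeled anti-cAMP, 671 nm | replication = singlicate | timing = compound 30 min, challenge 1 h, detection 1 h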
EBI2 antag conf – confirmation of human EBI2 receptor antagonists. EBI2 beta-arrestin luminescence, 7a,25-OHC antagonism. shares compounds with EBI2 antag. actives 29% (n = 2,400). inhibition, % at 5 µM;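 active = inhibition of at least 50%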
EBI2 agonist – counter-screen for EBI2 antagonists: EBI2 agonist activity | activation, % at 5 µM | shares compounds with EBI2 antag | 2,400 tested, under 10 active | AID 652000 | EBI2-expressing cells, agonist mode, luminescence, 60 min; 0% vehicle, 100% 7α,25-dihydroxycholesterol control;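 active = activation of at least 50%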
bGal counter – counter-screen for EBI2 antagonists: E. coli beta-galactosidase inhibition. inhibition, % at 5 µM. shares compounds with EBI2 antag. actives 1% (n = 2,400). purified beta-galactosidase, luminescent Galacton Star, 15 min;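 active = replicate-average signal at least 3 plate SD below neutral wells, shown as high inhibition, flagging enzyme-inhibiting false positives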;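 also: 0% = DMSO wells with enzyme and 100% = wells lacking enzyme; higher means stronger loss of beta-gal luminescence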
* = called active by the depositor. An excerpt weighted towards active compounds, which were near 2.8% of everything screened.

`O=C(/C=C1\OCc2ccccc21)OCc1ccccc1` gave EBI2 antag 8 and HTR2A ag -5.
`COc1ccc(/C=N/Nc2nc(C(=O)O)cs2)cc1` gave MC4R barr agon 0, EBI2 antag -1, HTR2A ag -2 and MC4R antag cAMP 5.
Cc1[nH]nc2c(=S)[nH]c(=O)[nH]c12 was read as MC4R barr agon -3, EBI2 antag 5, HTR2A ag -5 and MC4R antag cAMP 0.
For Cc1ccc(C)c(CN2CCC(CNC(=O)Nc3ccc(Br)cc3F)CC2)c1 the results were MC4R barr agon 2, EBI2 antag 52*, HTR2A ag -7, MC4R antag cAMP 1, EBI2 antag conf 11, EBI2 agonist 1 and bGal counter 1.
CC(C)NCC(O)c1ccc(O)c(O)c1 (configuration not stated) was read as MC4R barr agon 2, EBI2 antag -2, HTR2A ag 1 and MC4R antag cAMP -9.
For CCOc1cc(N2CCOCC2)c(OCC)cc1NC(=O)c1cc(S(=O)(=O)N2CCOCC2)ccc1F the results were MC4R barr agon 0, EBI2 antag 1, HTR2A ag -3 and MC4R antag cAMP 10.
Screening O=C(Nc1ccc(Cl)cc1)N1CCC(c2nc(-c3ccc(F)cc3)no2)CC1 returned MC4R barr agon 7, EBI2 antag 53*, HTR2A ag -3, MC4R antag cAMP 4, EBI2 antag conf 33, EBI2 agonist 2 and bGal counter 7.
CCN1CCN(C(=O)c2cc(=O)c3cc(C)ccc3o2)CC1 was read as MC4R barr agon -2, EBI2 antag 67*, HTR2A ag 2, MC4R antag cAMP 0, EBI2 antag conf 42, EBI2 agonist 0 and bGal counter 9.
For CC(c1nc2ccccc2c(=O)[nH]1)N1CCN(S(=O)(=O)c2ccc(F)c(Cl)c2)CC1 (configuration not stated) the results were MC4R barr agon -2, EBI2 antag 59*, HTR2A ag 0, MC4R antag cAMP 10, EBI2 antag conf 48, EBI2 agonist 1 and bGal counter 0.
Screening CCOC(=O)c1ccc(S(=O)(=O)N2CCN(C(=O)c3cc4ccccc4o3)CC2)cc1 returned MC4R barr agon 1, EBI2 antag 91*, HTR2A ag 2, MC4R antag cAMP -4, EBI2 antag conf 59*, EBI2 agonist 0 and bGal counter 2.
`O=C(CCC(=O)N(CC(=O)NC1CCCC1)Cc1ccccc1Cl)Nc1nccs1` gave MC4R barr agon -1, EBI2 antag 1, HTR2A ag -3 and MC4R antag cAMP 4.
COc1ccc(NCC(O)COc2ccc(C(C)(C)C)cc2)cc1 (configuration not stated) was read as MC4R barr agon 4, EBI2 antag 70*, HTR2A ag -2, MC4R antag cAMP 1, EBI2 antag conf 52*, EBI2 agonist -1 and bGal counter 5.
O=c1[nH]c(CN2CCN(S(=O)(=O)c3ccccc3C(F)(F)F)CC2)nc2sc3c(c12)CCCC3 was read as MC4R barr agon 1, EBI2 antag 59*, HTR2A ag 4, MC4R antag cAMP 14, EBI2 antag conf 31, EBI2 agonist 0 and bGal counter -11.
`CCCCCCCCN1C(=O)[C@H](CC(=O)N2CCOCC2)C[C@@]2(C(=O)OC)CCCCC=C12` gave EBI2 antag 13 and HTR2A ag -4.
`CCSc1nc(C2CC2)cc(-c2ccco2)c1C#N` gave MC4R barr agon -1, EBI2 antag 8, HTR2A ag -2 and MC4R antag cAMP 3.
For CCOC(=O)/C(C#N)=C\c1ccc(OC)c(OC)c1 the results were MC4R barr agon -1, EBI2 antag -3, HTR2A ag 0 and MC4R antag cAMP -7.
`CCCCC(=O)NC(c1cccc([N+](=O)[O-])c1)c1c(OC(C)=O)ccc2ccccc12` (configuration not stated) gave MC4R barr agon -3, EBI2 antag 39*, HTR2A ag 8, MC4R antag cAMP 9, EBI2 antag conf 10, EBI2 agonist 0 and bGal counter 12.
Screening Cc1nc2ccccc2c2oc(C(=O)N3CC(C)CC(C)C3)cc12 (configuration not stated) returned MC4R barr agon -2, EBI2 antag 9, HTR2A ag 7 and MC4R antag cAMP -1.
`Cc1cccc(NS(=O)(=O)c2ccc3[nH]c(=O)cc(C(=O)OC(C)C(=O)Nc4ccc([N+](=O)[O-])cc4)c3c2)c1` (configuration not stated) gave MC4R barr agon -2, EBI2 antag 47*, HTR2A ag -6, MC4R antag cAMP -11, EBI2 antag conf 38, EBI2 agonist -1 and bGal counter 9.
`CCOc1ccc(-c2cn(-c3ccc(OC)cc3)c(SC)n2)cc1` gave MC4R barr agon 3, EBI2 antag 65*, HTR2A ag -4, MC4R antag cAMP 6, EBI2 antag conf 26, EBI2 agonist -1 and bGal counter -12.
`CCOC(=O)Nc1cc(OC)cc2ccc(C)nc12` gave MC4R barr agon 2, EBI2 antag -2, HTR2A ag -1 and MC4R antag cAMP 8.
Screening Cc1ccc(C(=O)NCc2nnc(SCC(=O)Nc3sc4c(c3C#N)CCCC4)n2C)cc1 returned MC4R barr agon 0, EBI2 antag 5, HTR2A ag -4 and MC4R antag cAMP 3.
